{"data": "Results collected from several papers", "target": "Serine/threonine-protein kinase Sgk3 (SGK3, Homo sapiens, UniProt Q96BR1)", "One construct used (Q96BR1 1-496)": "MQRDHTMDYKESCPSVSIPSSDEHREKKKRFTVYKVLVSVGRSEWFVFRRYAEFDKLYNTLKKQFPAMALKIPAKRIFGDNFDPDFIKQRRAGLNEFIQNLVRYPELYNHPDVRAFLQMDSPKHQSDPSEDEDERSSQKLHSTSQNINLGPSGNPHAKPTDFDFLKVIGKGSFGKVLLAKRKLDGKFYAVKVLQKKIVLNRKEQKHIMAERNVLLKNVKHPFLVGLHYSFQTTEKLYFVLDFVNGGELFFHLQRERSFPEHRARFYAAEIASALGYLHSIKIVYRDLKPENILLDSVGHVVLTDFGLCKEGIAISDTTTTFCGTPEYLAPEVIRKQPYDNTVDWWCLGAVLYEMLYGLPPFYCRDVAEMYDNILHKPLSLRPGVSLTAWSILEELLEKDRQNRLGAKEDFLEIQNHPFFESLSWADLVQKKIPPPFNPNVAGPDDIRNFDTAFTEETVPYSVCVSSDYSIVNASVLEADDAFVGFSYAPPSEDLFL", "note": "Each line is one published result; the experiments were not run side by side."}
{"Structure (SMILES)": "COc1ccc2[nH]c3c4[nH]c5ccc(OC)cc5c4c4c(c3c2c1)C(=O)NC4=O", "assay": "binding", "conditions": "1 µM", "measurement": "remaining binding", "value": "8.1%"}
{"Structure (SMILES)": "C=CC(=O)N1CCC[C@@H](n2nc(-c3ccc(Oc4ccccc4)cc3)c3c(N)ncnc32)C1", "assay": "enzyme activity, inhibitor", "conditions": "1 µM", "measurement": "inhibition", "value": "9%"}
{"Structure (SMILES)": "CCCCC(=O)Nc1ccc(-c2ccc3ncn(CCC)c(=O)c3c2)cn1", "assay": "binding, competition with immobilised ligand", "conditions": "0.5 µM", "measurement": "remaining binding", "value": "97%"}
{"Structure (SMILES)": "C#Cc1cc(-c2cc(Nc3nc(N[C@@H](C)c4ccc(F)cn4)ncc3Cl)n[nH]2)ccc1C=O", "assay": "enzyme activity, inhibitor", "conditions": "0.2 µM", "measurement": "inhibition", "value": "19.1%"}
{"Structure (SMILES)": "Cc1cc(O)c(-c2ccc([C@@H](C)CN(C)C)cc2)c2c1[nH]c(=O)c1sccc12", "assay": "enzyme activity, inhibitor", "conditions": "0.1 µM", "measurement": "inhibition", "value": "3.22%"}
{"Structure (SMILES)": "C[C@H]1CC[C@H](n2c3cnccc3c3cnc(Nc4ccc5c(n4)CCN(C(=O)CO)C5)nc32)CC1", "assay": "cell-free assay", "conditions": "1 µM", "measurement": "remaining signal", "value": "39%"}
{"Structure (SMILES)": "CC(C)S(=O)(=O)c1ccc2nccc(Nc3ccc4sc(C5CCCC5)nc4c3)c2c1", "assay": "enzyme activity, inhibitor", "conditions": "1 µM", "measurement": "activity vs control", "value": "110%"}
{"Structure (SMILES)": "CO[C@@H]1[C@H](N(C)C(=O)c2ccccc2)C[C@H]2O[C@]1(C)n1c3ccccc3c3c4c(c5c6ccccc6n2c5c31)C(=O)NC4", "assay": "enzyme activity, inhibitor", "conditions": "1 µM", "measurement": "inhibition", "value": "43%"}
